From PubChem
A selection: hits, their analogues and other compounds. The true share with any hit is near 4.9%.
HSF1 inh – HSF1 inhibitors in luciferase reporter cells, primary screen, cell-based, NIH3T3, luminescence | NIH3T3-HGL HSE-luciferase, MG132-induced, luminescence 8 h; hits give low values | activity change, negative = inhibition, % at 7.5 µM (by protocol) | hit rate 0.77% among 300,000 | AID 2098, 2009;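 active means more than half of replicate wells show activity change below -50%, luminescence cut by over half; inconclusive means some wells, but at most half, below -50%; inactive means no replicate well below -50%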;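 further: luciferase reports HSF-1 transcriptional activity via heat shock element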
CHT inh – inhibitors of human choline transporter CHT | High affinity choline transporter 1 (Homo sapiens), Q9GZV3 | CHT-expressing cells, membrane potential dye, choline response; hits give low values | AID 488975, 2010 | hit rate 0.86% among 310,000 | B-score at 10 µM;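 active means B-score over 3 SD under the library average, and starting fluorescence ratio not unusually high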;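 further: choline stimulus applied at its EC90 after an EC20 pre-addition; B-score computed on integrated fluorescence ratio after choline addition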
Lipid droplet – inhibitors of hepatocyte lipid droplet formation, primary screen, imaging, high-throughput imaging, BODIPY stain; hit rate 0.4% among 240,000; inhibition, % at 6.5 µM; AML12 mouse hepatocytes, oleate lipid droplets;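 active means lipid droplet intensity inhibited by at least 50%, with more than 500 cells counted; inconclusive means wells with under 300 cells, treated as cytotoxic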
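Assay system: AML12 hepatocytes (mouse); Probe or stimulus: oleic acid at 100 µM to induce lipid droplet formation; Dosing: compound at 6.5 µM only; Schedule: compound with oleate, overnight; Detection: fluorescence imaging, 20x objective, two fields per well; Measure: % inhibition of lipid droplet signal.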
HSF1 activator – HSF-1 activators, primary screen, NIH3T3-HGL cells, MG132 stress, luminescence, single point | NIH3T3-HGL HSF-1 luciferase reporter, 8 h; 100% = twice DMSO control signal | activation, % at 9 µM | hit rate 1.7% among 300,000;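 active means mean replicate activation of at least 50% with a set share of replicates each reaching 50%; inconclusive means only one of those two conditions met; inactive means mean below 50% and too few replicates reaching it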
PHOSPHO1 inh – PubChem AID 1565. Phosphoethanolamine/phosphocholine phosphatase (Homo sapiens), Q8TCT1. hit rate 1.1% among 290,000. recombinant PHOSPHO1, absorbance phosphatase assay. inhibition, % at 13.3 µM; in the data active means inhibition above about 60%
Target sequence (Q8TCT1 whole entry, looked up): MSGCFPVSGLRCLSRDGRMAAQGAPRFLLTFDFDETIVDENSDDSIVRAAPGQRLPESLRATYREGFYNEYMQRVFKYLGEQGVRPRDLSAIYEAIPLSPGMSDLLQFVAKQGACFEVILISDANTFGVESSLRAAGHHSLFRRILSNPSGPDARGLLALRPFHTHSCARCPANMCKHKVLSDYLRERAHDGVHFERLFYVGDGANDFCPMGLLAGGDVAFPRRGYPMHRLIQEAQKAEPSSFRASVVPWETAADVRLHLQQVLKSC
CHT allo act – CHT positive allosteric modulators, primary screen, cell-based, membrane potential dye, choline EC20; High affinity choline transporter 1 (Homo sapiens), Q9GZV3; AID 488977, 2010; hit rate 0.49% among 310,000; CHT-expressing cells; hits give high values; LV-AA mutant CHT in HEK293 cells; B-score at 10 µM;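 active means initial fluorescence not abnormally high and integrated response B-score, plate-corrected, over 3 SD above library mean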
Lipid drop inh – hepatocyte lipid droplet accumulation inhibitors, confirmation, imaging, AML12 mouse hepatocytes, single concentration, high-content; inhibition, % at 5.2 µM; shares compounds with Lipid droplet; BODIPY lipid droplet imaging; droplets induced with 100 µM oleic acid; AID 463183, 2010; hit rate 65% among 870;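 active means inhibition of lipid droplet metric at least 50%, with more than 300 cells in each of four replicates; inconclusive means wells under 300 cells, flagged as toxic or low count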
AML12 tox img – AML12 hepatocyte cytotoxicity, counter-screen for hepatic lipid droplet formation project, imaging, DAPI nuclear morphology imaging; shares compounds with Lipid droplet; AML12 mouse hepatocytes; hits give high values; cells fed 100 µM oleate overnight; z-score at 5 µM; hit rate 3% among 870; in the data active means z-score above about 6.3;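 further: compound exposure lasted overnight at 37 °C before fixation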
AML12 tox conf – AML12 hepatocyte cytotoxicity, confirmation, cytotoxicity control for hepatic lipid droplet formation project, cell-based, single concentration. cytotoxicity, % at 50 µM. 530 tested, under 10 active. AID 463219, 2010. AML12 mouse hepatocyte viability, ATP luminescence; cells loaded with 100 µM oleic acid. shares compounds with Lipid droplet;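 active means cytotoxicity above 50% in each of four replicates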;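 further: compound exposure lasted overnight at 37 °C before the ATP read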
Numbers stand for hits; i = inactive; ? = inconclusive; nt = no result shown.

SMILES	HSF1 inh	CHT inh	Lipid droplet	HSF1 activator	PHOSPHO1 inh	CHT allo act	Lipid drop inh	AML12 tox img	AML12 tox conf
COc1cccc(/C=C/C(=O)NCCc2ccc(OC)c(OC)c2)c1	i	i	54	i	i	i	i	i	nt
COc1cc2ncnc(NCc3cccs3)c2cc1OC	i	i	51.6	i	i	i	61.5	14.8	nt
CCN(CC)C(=O)c1cn(CCC#N)nc1-c1ccc(F)cc1	i	i	i	i	i	i	nt	nt	nt
O=C(COc1ccccc1C(=O)c1cnn(-c2ccccc2)c1)Nc1ccc2ccccc2c1	i	i	i	i	i	i	nt	nt	nt
CCCSC1=C(C#N)C(c2cccs2)C(C(=O)Nc2ccccc2)=C(C)N1 (stereo not given)	i	i	54.1	i	i	i	92.5	i	i
Cc1ccc(/C=C/C(=O)NCC2COc3ccccc3O2)o1 (stereo not given)	i	i	52.9	i	i	i	i	i	nt
CCn1c(SCC(=O)N/N=C/C=C/c2ccco2)nnc1-c1ccc(OC)cc1	i	i	i	i	i	i	nt	nt	nt
COc1ccc(C(C#N)N2CCOCC2)cc1 (stereo not given)	i	i	53	i	i	i	i	i	nt
CCc1nc2nc(C)c(NS(=O)(=O)c3ccc(CC(C)C)cc3)c(=O)n2[nH]1	i	i	i	i	i	i	nt	nt	nt
COc1ccccc1Nc1ccc(NC(=O)c2cccc([N+](=O)[O-])c2C)cc1	i	i	97.1	i	i	i	99.1	i	i
O=C(Nc1ccccc1)c1ccc(NCC2CCCO2)c(S(=O)(=O)N2CCOCC2)c1 (stereo not given)	i	i	50.6	i	i	i	i	i	nt
COC(=O)c1cc(C)sc1NC(=O)C1CC(=O)NN1Cc1ccccc1 (stereo not given)	i	i	86.3	i	i	i	109.5	i	i
O=C(c1ccco1)n1nc(-c2cccnc2)nc1NCc1ccco1	i	i	i	i	i	i	nt	nt	nt
CC(/C=C/c1ccccc1)=N\NC(N)=S	i	i	nt	i	i	i	nt	nt	nt
COc1cc(NC(=O)c2cccs2)c(C(=O)OCC(=O)c2cc(C)n(-c3ccccc3)c2C)cc1OC	i	i	i	i	i	i	nt	nt	nt
COC(=O)N/N=C/c1cccs1	i	i	i	i	i	i	nt	nt	nt
CCOc1ccc2c(c1)-c1c(ssc1=S)C(C)(C)N2C	i	i	57	i	70	i	102	i	i
CCc1nc2ccccc2c(C(=O)OCC(=O)NCc2ccc3c(c2)OCO3)c1C	i	i	78.9	i	i	i	92.2	i	i
CCc1c(C#N)c(SCCC(=O)Nc2ccc(OC)cc2)nc2c1C(=O)CC(C)(C)C2	nt	i	54.1	nt	i	i	88.8	i	i
Cc1cc(NC(=O)c2sccc2C)n(-c2nc3ccccc3[nH]2)n1	i	i	59.5	i	i	i	83.5	i	i
COc1ccc(CCNC(=O)Cc2cccc(C(F)(F)F)c2)cc1OC	i	i	64	i	i	i	84	i	i
CCCN1C(=O)/C(=C2/C=Cc3ccccc3N2CC)SC1=S	i	i	84.9	i	i	i	105.3	i	i
CC1=NN(C(=S)Nc2ccccc2)C(c2ccccc2)C1 (stereo not given)	i	i	i	i	i	i	nt	nt	nt
Cc1cc(-c2n[nH]c(=S)n2/N=C/C(Cl)=C/c2ccccc2)n[nH]1	i	i	i	i	i	i	nt	nt	nt
CN1C(=O)[C@H]2[C@@H](C3CC3)N3C(=O)CN(Cc4ccccn4)C(=O)[C@@]3(Cc3ccccc3)[C@H]2C1=O	i	i	59.5	i	i	i	i	i	nt
